According to ChEMBL document CHEMBL1151442, “Genetic and phenotypic identification of fusidic acid-resistant mutants with the small-colony-variant phenotype in Staphylococcus aureus” (2007):
≈ marks a conversion by molar mass, not a printed value.

How the values were obtained:
Format in all cases: functional
Staphylococcus aureus [1] = assay: Ratio of MIC for kanamycin-resistant Staphylococcus aureus harboring mutations in FusA gene to MIC for wild type kanamycin-susceptible Staphylococcus aureus AH001
Staphylococcus aureus [2] = assay: Ratio of MIC for kanamycin-resistant Staphylococcus aureus harboring mutations in FusE gene to MIC for wild type kanamycin-susceptible Staphylococcus aureus AH001
Staphylococcus aureus [3] = assay: Antibacterial activity against kanamycin-resistant and fusidic acid-susceptible Staphylococcus aureus AH422 harboring +2 frameshift mutation at nucleotide 222 in rplF gene after 18 to 24 hrs by Etest strip assay
How it was run: (§1)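 Etest MIC: a single colony was suspended in 0.9% NaCl to 0.5 McFarland and swabbed over Mueller-Hinton agar. The strip was applied and plates were incubated at 37°C for 18 to 24 h until an SCV lawn grew.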

Staphylococcus aureus [4] = assay: Antibacterial activity against kanamycin-resistant and fusidic acid-susceptible Staphylococcus aureus AH290 harboring duplication mutation at nucleotide 202-293 in rplF gene after 18 to 24 hrs by Etest strip assay; how it was run: as §1
Staphylococcus aureus [5] = assay: Antibacterial activity against kanamycin-resistant and fusidic acid-susceptible Staphylococcus aureus AH420 harboring deletion of nucleotide 72-80 in rplF gene after 18 to 24 hrs by Etest strip assay; how it was run: as §1
Staphylococcus aureus [6] = assay: Antibacterial activity against kanamycin-resistant and fusidic acid-susceptible Staphylococcus aureus AH417 harboring -1 frameshift mutation at nucleotide 422 in rplF gene after 18 to 24 hrs by Etest strip assay; how it was run: as §1
Staphylococcus aureus [7] = assay: Antibacterial activity against kanamycin-resistant and fusidic acid-susceptible Staphylococcus aureus AH416 harboring deletion of nucleotide 395-398 in rplF gene after 18 to 24 hrs by Etest strip assay; how it was run: as §1
Staphylococcus aureus [8] = assay: Antibacterial activity against fusidic acid-resistant Staphylococcus aureus AH207 harboring Thr385Asn mutation in fusA gene after 18 to 24 hrs by Etest strip assay
How it was run: (§2)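 Mutants of lab strain 8325-4 were selected on LA with FA 2 μg/ml for 48 h at 37°C and purified on selective medium. For the MIC, one colony was suspended in 0.9% NaCl to 0.5 McFarland and swabbed onto Mueller-Hinton agar. An Etest strip was applied and plates were incubated at 37°C for 18–24 h until the lawn was evident.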

Staphylococcus aureus [9] = assay: Antibacterial activity against fusidic acid-resistant Staphylococcus aureus AH196 harboring Pro406Leu mutation in fusA gene after 18 to 24 hrs by Etest strip assay; how it was run: as §2
Staphylococcus aureus [10] = assay: Antibacterial activity against fusidic acid-resistant Staphylococcus aureus AH201 harboring Gly452Cys mutation in fusA after 18 to 24 hrs by Etest strip assay; how it was run: as §2
Staphylococcus aureus [11] = assay: Antibacterial activity against fusidic acid-resistant Staphylococcus aureus AH187 harboring His457Tyr mutation in fusA gene after 18 to 24 hrs by Etest strip assay; how it was run: as §2
Staphylococcus aureus [12] = assay: Antibacterial activity against fusidic acid-resistant Staphylococcus aureus AH190 harboring Arg464His mutation in fusA gene after 18 to 24 hrs by Etest strip assay; how it was run: as §2
Staphylococcus aureus [13] = assay: Antibacterial activity against fusidic acid-resistant Staphylococcus aureus AH193 harboring TAA stop codon at nucleotide 299 in rplF gene after 18 to 24 hrs by Etest strip assay; how it was run: as §2
Staphylococcus aureus [14] = assay: Antibacterial activity against fusidic acid-resistant Staphylococcus aureus AH202 harboring CTG start codon at nucleotide 1 in rplF gene after 18 to 24 hrs by Etest strip assay; how it was run: as §2
Staphylococcus aureus [15] = assay: Antibacterial activity against kanamycin-resistant Staphylococcus aureus AH336 (SCV-8) harboring His438Asn mutation in fusA gene after 18 to 24 hrs by Etest strip assay
How it was run: (§3)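 SCVs of a Rifr 8325-4 derivative were selected on LA with KAN at 8, 16 or 24 μg/ml for 48 h at 37°C. They were purified at the same KAN level and screened on LA plus FA 1 μg/ml.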

Staphylococcus aureus [16] = assay: Antibacterial activity against kanamycin-resistant Staphylococcus aureus AH338 (SCV-10) harboring Arg464Cys mutation in fusA gene after 18 to 24 hrs by Etest strip assay; how it was run: as §3
Staphylococcus aureus [17] = assay: Antibacterial activity against kanamycin-resistant Staphylococcus aureus AH329 (SCV-1) harboring Arg659Cys mutation in fusA gene after 18 to 24 hrs by Etest strip assay; how it was run: as §3
Staphylococcus aureus [18] = assay: Antibacterial activity against kanamycin-resistant Staphylococcus aureus AH331 (SCV-3) harboring Arg659His mutation in fusA gene after 18 to 24 hrs by Etest strip assay; how it was run: as §3
Staphylococcus aureus [19] = assay: Antibacterial activity against kanamycin-resistant Staphylococcus aureus AH380 (SCV-52) harboring -1 frameshift mutation at nucleotide 158 in rplF gene after 18 to 24 hrs by Etest strip assay; how it was run: as §3
Staphylococcus aureus [20] = assay: Antibacterial activity against kanamycin-resistant Staphylococcus aureus AH352 (SCV-24) harboring -1 frameshift mutation at nucleotide 106 in rplF gene after 18 to 24 hrs by Etest strip assay; how it was run: as §3
Staphylococcus aureus [21] = assay: Antibacterial activity against kanamycin-resistant Staphylococcus aureus AH377 (SCV-49) harboring +1 frameshift mutation at nucleotide 23 in rplF gene after 18 to 24 hrs by Etest strip assay; how it was run: as §3
Staphylococcus aureus [22] = assay: Antibacterial activity against kanamycin-resistant Staphylococcus aureus AH392 (SCV-64) harboring -1 frameshift mutation at nucleotide 383 in rplF gene after 18 to 24 hrs by Etest strip assay; how it was run: as §1
Staphylococcus aureus [23] = assay: Antibacterial activity against kanamycin-resistant Staphylococcus aureus AH349 (SCV-21) harboring -1 frameshift mutation at nucleotide 404 in rplF gene after 18 to 24 hrs by Etest strip assay; how it was run: as §3
Staphylococcus aureus [24] = assay: Antibacterial activity against kanamycin-resistant Staphylococcus aureus AH337 (SCV-9) harboring -1 frameshift mutation at nucleotide 220 in rplF gene after 18 to 24 hrs by Etest strip assay; how it was run: as §3
Staphylococcus aureus [25] = assay: Antibacterial activity against kanamycin-resistant Staphylococcus aureus AH357 (SCV-29) harboring TAA stop codon at nucleotide 301 in rplF gene after 18 to 24 hrs by Etest strip assay; how it was run: as §3
Staphylococcus aureus [26] = assay: Antibacterial activity against kanamycin-resistant Staphylococcus aureus AH378 (SCV-50) harboring -1 frameshift mutation at nucleotide 221 in rplF gene after 18 to 24 hrs by Etest strip assay; how it was run: as §3
Staphylococcus aureus [27] = assay: Antibacterial activity against kanamycin-resistant Staphylococcus aureus AH362 (SCV-34) harboring TAA stop codon at nucleotide 282 in rplF gene after 18 to 24 hrs by Etest strip assay; how it was run: as §3
Staphylococcus aureus [28] = assay: Antibacterial activity against kanamycin-resistant Staphylococcus aureus AH330 (SCV-2) harboring -1 frameshift mutation at nucleotide 423 in rplF gene after 18 to 24 hrs by Etest strip assay; how it was run: as §3
Staphylococcus aureus [29] = assay: Antibacterial activity against kanamycin-resistant Staphylococcus aureus AH386 (SCV-58) harboring -1 frameshift mutation at nucleotide 90 in rplF gene after 18 to 24 hrs by Etest strip assay; how it was run: as §3
Staphylococcus aureus [30] = assay: Antibacterial activity against kanamycin-resistant and fusidic acid-susceptible Staphylococcus aureus AH294 harboring Gly628Val mutation in fusA gene after 18 to 24 hrs by Etest strip assay; how it was run: as §1
Staphylococcus aureus [31] = assay: Antibacterial activity against kanamycin-resistant and fusidic acid-susceptible Staphylococcus aureus AH287 harboring Ala655Glu mutation in fusA gene after 18 to 24 hrs by Etest strip assay; how it was run: as §1
Staphylococcus aureus [32] = assay: Antibacterial activity against kanamycin-resistant and fusidic acid-susceptible Staphylococcus aureus AH291 harboring Arg659His mutation in fusA gene after 18 to 24 hrs by Etest strip assay; how it was run: as §1

Compound	fold change (FC) (Staphylococcus aureus [1])	fold change (FC) (Staphylococcus aureus [2])	MIC (Staphylococcus aureus [3]) [µg/mL]	MIC (Staphylococcus aureus [4]) [µg/mL]	MIC (Staphylococcus aureus [5]) [µg/mL]	MIC (Staphylococcus aureus [6]) [µg/mL]	MIC (Staphylococcus aureus [7]) [µg/mL]	MIC (Staphylococcus aureus [8]) [µg/mL]	MIC (Staphylococcus aureus [9]) [µg/mL]	MIC (Staphylococcus aureus [10]) [µg/mL]	MIC (Staphylococcus aureus [11]) [µg/mL]	MIC (Staphylococcus aureus [12]) [µg/mL]	MIC (Staphylococcus aureus [13]) [µg/mL]	MIC (Staphylococcus aureus [14]) [µg/mL]	MIC (Staphylococcus aureus [15]) [µg/mL]	MIC (Staphylococcus aureus [16]) [µg/mL]	MIC (Staphylococcus aureus [17]) [µg/mL]	MIC (Staphylococcus aureus [18]) [µg/mL]	MIC (Staphylococcus aureus [19]) [µg/mL]	MIC (Staphylococcus aureus [20]) [µg/mL]	further results
CC(=O)O[C@H]1C[C@@]2(C)[C@@H](C[C@@H](O)[C@H]3[C@@]4(C)CC[C@@H](O)[C@@H](C)[C@@H]4CC[C@@]32C)/C1=C(\CCC=C(C)C)C(=O)O [FUSIDIC ACID]	32	32	12	8 (≈ 15.5 µM)	12 (≈ 23.2 µM)	24	48 (≈ 92.9 µM)	4 (≈ 7.74 µM)	6 (≈ 11.6 µM)	12 (≈ 23.2 µM)	96 (≈ 186 µM)	6 (≈ 11.6 µM)	4 (≈ 7.74 µM)	4 (≈ 7.74 µM)	8 (≈ 15.5 µM)	2 (≈ 3.87 µM)	12 (≈ 23.2 µM)	8 (≈ 15.5 µM)	6	4	MIC (Staphylococcus aureus [21]): 4 µg/mL; MIC (Staphylococcus aureus [22]): 4 µg/mL; MIC (Staphylococcus aureus [23]): 4 µg/mL; MIC (Staphylococcus aureus [24]): 12 µg/mL; MIC (Staphylococcus aureus [25]): 12 µg/mL (≈ 23.2 µM); MIC (Staphylococcus aureus [26]): 8 µg/mL; MIC (Staphylococcus aureus [27]): 12 µg/mL (≈ 23.2 µM); MIC (Staphylococcus aureus [28]): 12 µg/mL; MIC (Staphylococcus aureus [29]): 24 µg/mL; MIC (Staphylococcus aureus [30]): 2 µg/mL (≈ 3.87 µM); MIC (Staphylococcus aureus [31]): 12 µg/mL (≈ 23.2 µM); MIC (Staphylococcus aureus [32]): 4 µg/mL (≈ 7.74 µM)
NC[C@H]1O[C@H](O[C@H]2[C@H](O)[C@@H](O[C@H]3O[C@H](CO)[C@@H](O)[C@H](N)[C@H]3O)[C@H](N)C[C@@H]2N)[C@H](O)[C@@H](O)[C@@H]1O [KANAMYCIN]	3	3	128	256 (≈ 528 µM)	256 (≈ 528 µM)	256	256 (≈ 528 µM)	3 (≈ 6.19 µM)	3 (≈ 6.19 µM)	6 (≈ 12.4 µM)	3 (≈ 6.19 µM)	4 (≈ 8.26 µM)	8 (≈ 16.5 µM)	8 (≈ 16.5 µM)	16 (≈ 33 µM)	48 (≈ 99.1 µM)	12 (≈ 24.8 µM)	16 (≈ 33 µM)	4	6	MIC (Staphylococcus aureus [21]): 6 µg/mL; MIC (Staphylococcus aureus [22]): 12 µg/mL; MIC (Staphylococcus aureus [23]): 16 µg/mL; MIC (Staphylococcus aureus [24]): 96 µg/mL; MIC (Staphylococcus aureus [25]): 96 µg/mL (≈ 198 µM); MIC (Staphylococcus aureus [26]): 16 µg/mL; MIC (Staphylococcus aureus [27]): 128 µg/mL (≈ 264 µM); MIC (Staphylococcus aureus [28]): 128 µg/mL; MIC (Staphylococcus aureus [29]): 256 µg/mL; MIC (Staphylococcus aureus [30]): 16 µg/mL (≈ 33 µM); MIC (Staphylococcus aureus [31]): 16 µg/mL (≈ 33 µM); MIC (Staphylococcus aureus [32]): 24 µg/mL (≈ 49.5 µM)
CN[C@@H]1[C@H](O[C@H]2[C@H](O[C@H]3[C@H](O)[C@@H](O)[C@H](N=C(N)N)[C@@H](O)[C@@H]3N=C(N)N)O[C@@H](C)[C@]2(O)C=O)O[C@@H](CO)[C@H](O)[C@H]1O [STREPTOMYCIN]	3	3	32	64 (≈ 110 µM)	256 (≈ 440 µM)	256	256 (≈ 440 µM)	12 (≈ 20.6 µM)	8 (≈ 13.8 µM)	8 (≈ 13.8 µM)	6 (≈ 10.3 µM)	8 (≈ 13.8 µM)	24 (≈ 41.3 µM)	16 (≈ 27.5 µM)	12 (≈ 20.6 µM)	24 (≈ 41.3 µM)	24 (≈ 41.3 µM)	24 (≈ 41.3 µM)	24	24	MIC (Staphylococcus aureus [21]): 24 µg/mL; MIC (Staphylococcus aureus [22]): 16 µg/mL; MIC (Staphylococcus aureus [23]): 64 µg/mL; MIC (Staphylococcus aureus [24]): 256 µg/mL; MIC (Staphylococcus aureus [25]): 256 µg/mL (≈ 440 µM); MIC (Staphylococcus aureus [26]): 256 µg/mL; MIC (Staphylococcus aureus [27]): 256 µg/mL (≈ 440 µM); MIC (Staphylococcus aureus [28]): 96 µg/mL; MIC (Staphylococcus aureus [29]): 96 µg/mL; MIC (Staphylococcus aureus [30]): 8 µg/mL (≈ 13.8 µM); MIC (Staphylococcus aureus [31]): 48 µg/mL (≈ 82.5 µM); MIC (Staphylococcus aureus [32]): 24 µg/mL (≈ 41.3 µM)
